Converted amounts (≈) assume the structure as drawn. The source made the active and inactive calls. No cut-off for these calls is given here.
Legend:
[1] = Metabolic stability in mouse liver microsomes assessed as parent compound remaining at 10 uM after 60 mins by LC-MS analysis; format: ADME, microsome; conditions: read-out: Stability
Outline: (§1)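 The 60 min samples of the microsomal incubation (10 μM compound, human or mouse liver microsomes at 0.5 mg/mL, NADPH regenerating system, 37 °C) were analysed by LC-MS. Detection used SIM mode with dual ESI/APCI ionization, calibrated to the retention times and masses of the parent and its O-demethylated metabolites. Peak intensities were measured.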

[2] = molecular target: Voltage-gated inwardly rectifying potassium channel KCNH2 (Homo sapiens, UniProt Q12809); test: Displacement of [3H]-dofetilide from human ERG expressed in HEK cell membranes at >10 uM after 60 to 90 mins by scintillation counting
Chain of Voltage-gated inwardly rectifying potassium channel KCNH2 (Q12809 whole entry): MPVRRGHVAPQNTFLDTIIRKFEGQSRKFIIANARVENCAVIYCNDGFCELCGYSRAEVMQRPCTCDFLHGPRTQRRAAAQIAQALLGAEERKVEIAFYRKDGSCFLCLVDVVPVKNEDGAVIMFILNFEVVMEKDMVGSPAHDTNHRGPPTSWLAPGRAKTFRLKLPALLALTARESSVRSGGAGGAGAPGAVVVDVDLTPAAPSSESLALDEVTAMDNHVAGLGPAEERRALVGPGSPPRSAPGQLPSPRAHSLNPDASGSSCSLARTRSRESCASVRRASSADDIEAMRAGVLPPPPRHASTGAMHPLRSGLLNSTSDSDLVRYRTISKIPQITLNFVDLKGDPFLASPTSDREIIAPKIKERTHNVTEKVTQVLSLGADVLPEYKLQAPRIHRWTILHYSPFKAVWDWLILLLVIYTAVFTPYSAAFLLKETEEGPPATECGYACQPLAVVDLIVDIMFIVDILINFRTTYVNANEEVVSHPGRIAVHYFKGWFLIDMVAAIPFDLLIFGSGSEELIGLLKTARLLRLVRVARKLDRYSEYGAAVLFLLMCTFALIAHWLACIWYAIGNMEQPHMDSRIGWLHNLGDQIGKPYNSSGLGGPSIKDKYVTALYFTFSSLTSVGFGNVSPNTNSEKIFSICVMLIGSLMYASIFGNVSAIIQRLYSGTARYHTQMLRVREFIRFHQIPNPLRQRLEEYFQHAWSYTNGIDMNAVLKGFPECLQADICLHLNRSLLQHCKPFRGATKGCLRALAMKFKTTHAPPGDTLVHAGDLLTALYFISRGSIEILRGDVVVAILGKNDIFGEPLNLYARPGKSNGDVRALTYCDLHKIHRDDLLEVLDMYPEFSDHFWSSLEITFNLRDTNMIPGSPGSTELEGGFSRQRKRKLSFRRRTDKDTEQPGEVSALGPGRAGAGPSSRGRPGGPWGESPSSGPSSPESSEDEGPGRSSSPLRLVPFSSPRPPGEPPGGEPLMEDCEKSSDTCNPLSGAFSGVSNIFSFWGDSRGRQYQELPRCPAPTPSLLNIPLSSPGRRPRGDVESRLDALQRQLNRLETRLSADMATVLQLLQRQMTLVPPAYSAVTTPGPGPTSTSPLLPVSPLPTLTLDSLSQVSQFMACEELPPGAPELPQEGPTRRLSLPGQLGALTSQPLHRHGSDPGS

Liver [3] = test: Half life in mouse liver microsomes at 10 uM by LC-MS/MS analysis; format: ADME, microsome
Outline: (§2)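 Compound at 10 μM final was preincubated 5 min at 37 °C with NADPH regenerating system in phosphate buffer, pH 7.4. Human or mouse liver microsomes (0.5 mg/mL protein) were added to start the reaction. Samples were taken at 0 (no microsomes) and 10–60 min and measured by LC-MS/MS against an internal standard. Half-life = 0.693/k, with k the slope of ln peak-area ratio versus time. Three experiments, each in duplicate.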

HEK-293T = test: Cytotoxicity against HEK293T cells assessed as reduction in cell viability up to 400 uM after 48 hrs by CellTiter-Glo assay; format: cell-based; conditions: human
Outline: (§3)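 HEK293T and HepG2 cells grown in high-glucose DMEM with non-essential amino acids, 10 mM HEPES, penicillin/streptomycin and 10% heat-inactivated FBS. Cells were harvested with trypsin and plated; compound was pin-transferred 3 h later. Incubation was 48 h, then CellTiter-Glo luminescence was read. Controls were DMSO (negative) and a cytotoxic aminoketone (positive). Quadruplicates, three independent runs, normalized to controls, nonlinear regression.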

[4] = Metabolic stability in human liver microsomes assessed as parent compound remaining at 10 uM after 60 mins by LC-MS analysis; format: ADME, microsome; conditions: read-out: Stability; outline: as §1
Liver [5] = test: Half life in human liver microsomes at 10 uM by LC-MS/MS analysis; format: ADME, microsome; outline: as §2
HepG2 = test: Cytotoxicity against human HepG2 cells assessed as reduction in cell viability up to 400 uM after 48 hrs by CellTiter-Glo assay; format: cell-based; conditions: hepg2, 48 h; outline: as §3
Mus musculus = test: Neurotoxicity in Swiss Webster mouse assessed as induction of motor impairment at 40 mg/kg administered via oral gavage measured after 10 to 60 mins by rotarod method; format: toxicity, organism-based; conditions: in vivo
Outline: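 Female mice were given a single oral gavage dose of 40 mg/kg, either in 50% PBS/40% propylene glycol/10% DMSO or, for poorly soluble compounds, in 2% polyethylene glycol plus 2.5% hydroxymethyl cellulose. Rotarod performance was tested 10, 30 and 60 min after dosing, with diazepam 5 mg/kg as positive control.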

[6] = molecular target: T1, 5-hydroxytryptamine receptor 2C (Homo sapiens) (UniProt P28335); test: Displacement of [3H]-mesulergine from human recombinant 5HT2C receptor expressed in HEK293T cells at 10 uM after 60 to 90 mins by scintillation counting; format: cell-based; conditions: HEK-293T, tested as the 2H-labelled form
T1 sequence (whole entry): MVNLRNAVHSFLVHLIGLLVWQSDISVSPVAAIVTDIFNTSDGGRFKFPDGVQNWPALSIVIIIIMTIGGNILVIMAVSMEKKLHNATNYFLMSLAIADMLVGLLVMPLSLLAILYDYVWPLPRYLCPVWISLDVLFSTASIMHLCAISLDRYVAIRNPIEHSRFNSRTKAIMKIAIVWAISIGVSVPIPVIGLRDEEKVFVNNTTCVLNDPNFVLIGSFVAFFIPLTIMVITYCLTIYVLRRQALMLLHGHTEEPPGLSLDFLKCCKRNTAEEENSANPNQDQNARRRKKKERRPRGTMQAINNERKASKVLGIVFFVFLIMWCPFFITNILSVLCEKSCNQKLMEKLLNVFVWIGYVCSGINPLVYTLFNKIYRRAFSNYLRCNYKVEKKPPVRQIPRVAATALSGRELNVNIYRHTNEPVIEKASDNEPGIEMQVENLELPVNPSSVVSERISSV

Rattus norvegicus = organism: Rattus norvegicus; test: Displacement of [3H]-flunitrazepam from rat brain GABA-A receptor benzodiazepine site […] at 10 uM after 60 to 90 mins by scintillation counting
[7] = molecular target: 5-hydroxytryptamine receptor 2B (Homo sapiens) (UniProt P41595); test: Displacement of [3H]-LSD from human recombinant 5HT2B receptor expressed in HEK293 cells at 10 uM after 60 to 90 mins by scintillation counting; format: cell-based; conditions: tested as the 2H-labelled form
Chain of 5-hydroxytryptamine receptor 2B (Homo sapiens) (P41595 whole entry): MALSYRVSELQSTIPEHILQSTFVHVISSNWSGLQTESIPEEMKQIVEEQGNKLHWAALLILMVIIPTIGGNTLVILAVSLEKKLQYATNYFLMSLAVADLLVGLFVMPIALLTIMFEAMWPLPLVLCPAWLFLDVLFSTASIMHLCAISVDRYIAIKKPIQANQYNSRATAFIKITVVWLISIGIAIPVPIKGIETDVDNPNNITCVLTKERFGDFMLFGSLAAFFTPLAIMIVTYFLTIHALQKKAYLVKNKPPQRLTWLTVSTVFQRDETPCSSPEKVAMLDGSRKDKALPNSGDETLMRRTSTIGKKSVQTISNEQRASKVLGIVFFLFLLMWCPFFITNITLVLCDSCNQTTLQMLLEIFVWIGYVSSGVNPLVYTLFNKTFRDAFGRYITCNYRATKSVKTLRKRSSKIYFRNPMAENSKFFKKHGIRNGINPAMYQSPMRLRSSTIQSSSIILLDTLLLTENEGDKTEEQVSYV

[8] = molecular target: 5-hydroxytryptamine receptor 7 (Homo sapiens) (UniProt P34969); test: Displacement of [3H]-LSD from human recombinant 5HT7 receptor expressed in HEK293 cells at 10 uM after 60 to 90 mins by scintillation counting; format: cell-based; conditions: tested as the 2H-labelled form
Chain of 5-hydroxytryptamine receptor 7 (Homo sapiens) (P34969 whole entry): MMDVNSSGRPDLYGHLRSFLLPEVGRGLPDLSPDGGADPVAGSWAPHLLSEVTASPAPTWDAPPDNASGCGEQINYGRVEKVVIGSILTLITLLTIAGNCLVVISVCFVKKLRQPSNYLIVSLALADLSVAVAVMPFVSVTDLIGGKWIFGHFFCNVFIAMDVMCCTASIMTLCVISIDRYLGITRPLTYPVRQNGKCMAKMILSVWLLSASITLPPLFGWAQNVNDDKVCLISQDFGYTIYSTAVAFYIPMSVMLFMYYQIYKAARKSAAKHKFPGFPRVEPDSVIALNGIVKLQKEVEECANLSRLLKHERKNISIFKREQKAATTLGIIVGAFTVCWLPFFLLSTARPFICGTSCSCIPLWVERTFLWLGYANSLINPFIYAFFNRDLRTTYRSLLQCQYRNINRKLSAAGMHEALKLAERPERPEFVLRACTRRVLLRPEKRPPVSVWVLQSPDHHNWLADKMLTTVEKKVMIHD

[9] = molecular target: Mu-type opioid receptor (Homo sapiens) (UniProt P35372); test: Displacement of [3H]-DAMGO from human recombinant MOR expressed in HEK293 cells at 10 uM after 60 to 90 mins by scintillation counting; format: cell-based; conditions: tested as the 2H-labelled form
Chain of Mu-type opioid receptor (Homo sapiens) (P35372 whole entry): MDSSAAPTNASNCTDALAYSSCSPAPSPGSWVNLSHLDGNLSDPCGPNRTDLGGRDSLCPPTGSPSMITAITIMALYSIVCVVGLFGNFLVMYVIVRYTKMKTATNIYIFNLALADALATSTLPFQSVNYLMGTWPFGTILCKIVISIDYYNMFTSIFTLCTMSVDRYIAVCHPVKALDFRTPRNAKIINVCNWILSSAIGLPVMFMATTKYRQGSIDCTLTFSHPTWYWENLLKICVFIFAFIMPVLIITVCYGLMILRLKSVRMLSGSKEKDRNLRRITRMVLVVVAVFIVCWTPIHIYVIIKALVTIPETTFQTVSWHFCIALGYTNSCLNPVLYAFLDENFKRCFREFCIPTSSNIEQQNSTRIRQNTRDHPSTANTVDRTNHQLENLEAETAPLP

[10] = Aqueous solubility of the compound in DI water at pH 7 after 2 hrs by LC-MS analysis; format: physicochemical; conditions: buffer, pH 7, 2 h
Outline: (§4)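 10 mg compound dissolved in 2 mL DMAC; 10 μL of this added to 2 mL DI water (pH 7, sonicated) or 2 mL 0.01 M aq HCl (pH 2), held 2 h at 37 °C. Filtered through 0.45 micron filter, then quantified by LC-MS in SIM mode against calibration curves of standards in DMAC (n = 5); n=3.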

[11] = Solubility of the compound in 0.01M HCl at pH 2 after 2 hrs by LC-MS analysis; format: physicochemical; conditions: buffer, pH 2, 2 h; outline: as §4
[12] = molecular target: GABA-A receptor; alpha-6/beta-3/gamma-2 (Homo sapiens) (UniProt P18507+P28472+Q16445); test: Positive allosteric modulation of GABA-A receptor alpha6beta3gamma2 (unknown origin) expressed in Xenopus laevis oocytes assessed as potentiation of EC3 GABA induced currents up to 10 uM at -60 mV holding potential by electrophysiological method; format: cell-based
Outline: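 Stage 5–6 defolliculated Xenopus oocytes were injected with 2.5 ng total mRNA per oocyte: α1, α2, α3 or α5 with β3 and γ2 at 1:1:5, and α4 or α6 with β3 and γ2 at 3:1:5. Oocytes were kept ≥36 h at 18 °C in NDE medium before recording. Compounds were co-applied with GABA titrated to EC3-5 for each oocyte. Curves were fitted with the Hill equation; mean ± SEM from ≥3 oocytes across two batches.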

| SMILES | remaining at 1 h, 10 µM [1] [%] | inhibition (INH) [2] | t1/2 (Liver [3]) [h] | remaining at 1 h, 10 µM [4] [%] | t1/2 (Liver [5]) [h] | Activity (Mus musculus) | further results |
| --- | --- | --- | --- | --- | --- | --- | --- |
| [2H]C([2H])([2H])Oc1ccc2c3nn(-c4ccccc4OC([2H])([2H])[2H])c(=O)c-3c[nH]c2c1 | 92 | Not Active | 13.9 | 90.5 | 9.9 |  | Activity (HEK-293T): Non-Toxic; Activity (HepG2): Non-Toxic |
| [2H]C([2H])([2H])Oc1cccc(-n2nc3c4ccc(OC)cc4[nH]cc-3c2=O)c1 | 91.6 | Not Active | 14.5 | 81.3 | 3.9 |  |  |
| [2H]C([2H])([2H])Oc1ccc2c3nn(-c4ccc(OC([2H])([2H])[2H])nc4)c(=O)c-3c[nH]c2c1 | 92.5 |  | 14.5 | 90 | 9.8 | Non-Toxic |  |
| COc1ccccc1-n1nc2c3ccc(Br)cc3[nH]cc-2c1=O |  |  |  |  |  |  | inhibition [6]: Active; inhibition (Rattus norvegicus; tested as the 2H-labelled form): Active; inhibition [7]: Active; inhibition [8]: Active; inhibition [9]: Active |
| [2H]C([2H])([2H])Oc1ccc(-n2nc3c4cc(OC([2H])([2H])[2H])ccc4[nH]cc-3c2=O)cc1 |  | Not Active |  |  |  |  |  |
| [2H]C([2H])([2H])Oc1cccc(-n2nc3c4ccc(OC([2H])([2H])[2H])cc4[nH]cc-3c2=O)c1 | 90.5 | Not Active | 9.9 | 89.5 | 7.7 |  | Activity (HEK-293T): Non-Toxic; Activity (HepG2): Non-Toxic |
| [2H]C([2H])([2H])Oc1ccc(-n2nc3c4cc(Cl)ccc4[nH]cc-3c2=O)cn1 | 85.1 | Not Active |  | 93 |  | Non-Toxic |  |
| [2H]C([2H])([2H])Oc1cccc(-n2nc3c4cc(OC([2H])([2H])[2H])ccc4[nH]cc-3c2=O)c1 |  | Not Active |  |  |  |  |  |
| [2H]C([2H])([2H])Oc1ccccc1-n1nc2c3ccc(OC)cc3[nH]cc-2c1=O | 93 | Not Active | 10.9 | 79.9 | 3.5 |  |  |
| COc1ccc(-n2nc3c4cnc(OC)cc4[nH]cc-3c2=O)cc1 | 93 | Not Active | 12 | 91 | 10.6 |  | solubility [10]: 103.7 µM (≈ 33.4 µg/mL); solubility [11]: 135.9 µM (≈ 43.8 µg/mL); Activity [12]: Active |
| [2H]C([2H])([2H])Oc1ccccc1-n1nc2c3ccc(Br)cc3[nH]cc-2c1=O | 61.3 | Not Active | 1.5 | 92.8 | 14.2 |  |  |
| [2H]C([2H])([2H])Oc1ccc(-n2nc3c4ccc(Br)cc4[nH]cc-3c2=O)cn1 | 98.4 | Not Active |  | 97.8 |  | Non-Toxic |  |
| [2H]C([2H])([2H])Oc1ccc(-n2nc3c4cc(Cl)ccc4[nH]cc-3c2=O)cc1 | 85.5 | Not Active |  | 92.2 |  | Non-Toxic | Activity (HEK-293T): Non-Toxic; Activity (HepG2): Non-Toxic |
| COc1ccccc1-n1nc2c3cc(Cl)ccc3[nH]cc-2c1=O |  |  |  |  |  |  | inhibition (Rattus norvegicus; tested as the 2H-labelled form): Active; Activity ([12]; tested as the 2H-labelled form): inactive |
| COc1ccc(-n2nc3c4ccc(Br)cc4[nH]cc-3c2=O)cn1 | 93.1 | Not Active |  | 93.4 |  | Non-Toxic | Activity (HEK-293T): Non-Toxic; solubility [10]: 7.3 µM (≈ 2.71 µg/mL); solubility [11]: 7.2 µM (≈ 2.67 µg/mL); Activity (HepG2): Non-Toxic; Activity ([12]; tested as the 2H-labelled form): Active |
| COc1ccc2c3nn(-c4ccccc4OC)c(=O)c-3c[nH]c2c1 |  |  |  |  |  |  | inhibition (Rattus norvegicus; tested as the 2H-labelled form): inactive |
| COc1ccc(-n2nc3c4cc(Cl)ccc4[nH]cc-3c2=O)cn1 | 85.6 | Not Active |  | 91.6 |  | Non-Toxic | inhibition (Rattus norvegicus): Active; inhibition (Rattus norvegicus; tested as the 2H-labelled form): Active; Activity (HEK-293T): Non-Toxic; solubility [10]: 0.8 µM (≈ 0.261 µg/mL); solubility [11]: 0.9 µM (≈ 0.294 µg/mL); Activity (HepG2): Non-Toxic; Activity ([12]; tested as the 2H-labelled form): inactive |
| COc1cccc(-n2nc3c4ccc(Br)cc4[nH]cc-3c2=O)c1 |  |  |  |  |  |  | inhibition [6]: Active; inhibition (Rattus norvegicus; tested as the 2H-labelled form): Active; inhibition [7]: Active; inhibition [8]: Active; inhibition [9]: Active |
| [2H]C([2H])([2H])Oc1cccc(-n2nc3c4ccc(Br)cc4[nH]cc-3c2=O)c1 | 79.5 | Not Active | 3.6 | 63.5 | 1.8 |  |  |
| [2H]C([2H])([2H])Oc1ccc2[nH]cc3c(=O)n(-c4ccccc4OC([2H])([2H])[2H])nc-3c2c1 |  | Not Active |  |  |  |  |  |

Source: ChEMBL document CHEMBL4033790, “Design and Synthesis of Novel Deuterated Ligands Functionally Selective for the γ-Aminobutyric Acid Type A Receptor (GABAAR) α6 Subtype with Improved Metabolic Stability and Enhanced Bioavailability” (J Med Chem, 2018)
